Only a sample is shown.
Apaf-1 act: activates human Apaf-1 apoptosome; Apaf-1 apoptosome caspase-3 activation, DEVD-Rh110 fluorescence; stronger effect = lower value; activity change, negative = activation, % at 20 µM; actives 0.31% (n = 330,000); AID 489031;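 active = activity change at or below -40% at 20 µM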
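Assay system – biochemical Apaf-1 apoptosome reconstitution · Medium – 20 mM HEPES buffer, pH 7.5, containing CHAPS and BSA · Incubation – 30 min preincubation, 50 min reaction, room temperature · Measured by – Caspase-3-released Rh110 fluorescence, 540 nm emission, 480 nm excitation · Read-out – Caspase-3 cleavage activity downstream of Apaf-1 activation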
Rh110 act interf: counter-screen for Apaf-1 activators: fluorescence interference; shares compounds with Apaf-1 act; Rh110 fluorescence interference, quenched caspase reaction, Ex480/Em540; fluorescence interference (activity change), % at 20 µM, hits read low; 980 tested, under 10 active; AID 504616;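 active = mean activity change at or below -40% when tested at 20 µM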
Apaf-1 act conf: Apaf-1 (human) activation, single-dose confirmed | activity change, negative = activation, % at 20 µM | actives 5% (n = 980) | reconstituted apoptosome caspase-3 activity, DEVD-Rh110 fluorescence; stronger effect = lower value | shares compounds with Apaf-1 act;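 active = mean activity change at or below -40%, meaning activation of 40% or more, at 20 µM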
Fluor interf act: counter-screen for Apaf-1 activators: fluorescence interference, dose response; shares compounds with Apaf-1 act; fluorescence interference counterscreen, Apaf-1 activator assay; EC50, µM; 55 tested, under 10 active; call rule not given here
Each line names hits and unclear results; the compound was inactive in the other large screens (follow-up assays come after a bar, where shown).

CCCCCCN(C(=O)CCCCCN1C(=O)NC(c2ccc(-c3ccccc3)cc2)C(C(=O)OCc2ccccc2)=C1C)C(C(=O)NCCCC)c1cccc(C(=O)OC)c1 (centres undefined)	none
COc1ccc(C(=O)c2ccc3oc(-c4ccc(OC)cc4)c(C#CCCO)c3c2)cc1	Apaf-1 act -65 | Rh110 act interf inactive | Apaf-1 act conf inactive
[O-]/C(=C(\C(=S)Nc1cccc2ccccc12)[n+]1ccccc1)c1ccc(Cl)s1	none
Cc1ccc(NC2=CC(=O)C(=O)c3ccccc32)cc1	none
Nn1c(SCCOc2ccc(Cl)cc2)nnc1-c1cccnc1	Apaf-1 act -44 | Rh110 act interf inactive | Apaf-1 act conf inactive
CCCCNc1c(-c2ccc(OC)c(Sc3ccc(OC)cc3)c2)nc2cnccn12	none
COCCNC(=O)c1c(N)n(CCC2=CCCCC2)c2nc3ccccc3nc12	none
COc1ccc(/C=N/NC(=O)CNC(=O)/C=C/c2ccco2)cc1OC	Apaf-1 act -407.5 | Rh110 act interf inactive | Apaf-1 act conf inactive
C#CCOCCOCCOCCNc1nc(N2CCN(C(=O)C([C@@H](C)O)n3cc([C@@H](N)CCCCN)nn3)CC2)nc(N2CCN(C(=O)[C@H](CCCCN)n3cc([C@@H](N)CC(N)=O)nn3)CC2)n1 (some centres undefined)	none
CCN(CC(=O)Nc1c(F)cccc1F)C(=O)Cc1ccsc1	none
O=C(N/N=C/c1cn(-c2ccccc2)nc1-c1cccnc1)c1ccccc1	Apaf-1 act -52 | Rh110 act interf inactive | Apaf-1 act conf inactive
NC(=O)C1CCN(C(=O)COc2cccc3ccccc23)CC1	Apaf-1 act -195 | Rh110 act interf inactive | Apaf-1 act conf inactive
CCCCn1c(NC(=O)c2ccc(F)cc2)c(C#N)c2nc3ccccc3nc21	none
CN1CCN(c2ccc(NC(=O)c3ccc(-c4ccc(Br)cc4)o3)cc2)CC1	none
O=C1C=C(Nc2ccccc2O)c2ccccc2C1=O	none
O=C(O)c1ccc(NC2=C/C(=N/S(=O)(=O)c3ccccc3)c3ccccc3C2=O)cc1	none
Cc1cccc(C)c1NC(=O)CSc1nnc(-c2ccco2)c(-c2ccco2)n1	none
COc1ccccc1NC1=C(N2CCCCC2)C(=O)c2ccccc2C1=O	none
COc1ccc(CCNC(=O)c2ccc3nc(-c4ccco4)c(-c4ccco4)nc3c2)cc1OC	none
NNC(=O)c1ccc(Cn2cc(Br)c(N)n2)cc1	Apaf-1 act -40 | Rh110 act interf inactive | Apaf-1 act conf inactive
N#CC1(NC(=O)COC(=O)c2cc(O)c3ccccc3c2O)CCCCC1	none
CCn1nc(C)c(NC(=O)CCSc2nc(-c3ccco3)cc(C(F)(F)F)n2)c1C	Apaf-1 act -246 | Rh110 act interf inactive | Apaf-1 act conf inactive
COc1ccccc1C(CNC(=O)c1ccc(S(=O)(=O)NCc2ccco2)cc1)N(C)C (centres undefined)	Apaf-1 act -53 | Rh110 act interf inactive | Apaf-1 act conf inactive
O=S(=O)(c1ccc2nc(-c3ccco3)c(-c3ccco3)nc2c1)N1CCOCC1	none
CS(=O)(=O)N(CC(=O)N1CCc2ccccc2C1)c1cccc(Br)c1	Apaf-1 act -258 | Rh110 act interf inactive | Apaf-1 act conf inactive
NC1=NC(c2ccc(Cl)cc2)C(C(=O)c2ccccc2)N1 (centres undefined)	Apaf-1 act -470 | Rh110 act interf inactive | Apaf-1 act conf inactive
O=c1[nH]c(C2CCCN(S(=O)(=O)c3ccccc3F)C2)nc2c1nnn2Cc1ccccc1Cl (centres undefined)	none
CSc1ccc(CCNC(=O)c2cc(-c3ccccc3)c(N3CCOCC3)s2)cc1	Apaf-1 act -370.0 | Rh110 act interf inactive | Apaf-1 act conf inactive
COc1ccc(-c2[nH]nc3oc(=O)cc(C)c23)cc1	Apaf-1 act -135 | Rh110 act interf inactive | Apaf-1 act conf inactive
COc1ccccc1C1Nc2cccc3cccc(c23)N1	none
C#CCOCCOCCOCCNc1nc(N2CCN(C(=O)[C@H]([C@@H](C)CC)n3cc(CCCCN)nn3)CC2)nc(N2CCN(C(=O)[C@H]([C@@H](C)CC)n3cc(CCCN=C(N)N)nn3)CC2)n1	none
COc1ccc(O)c(C(c2c(C)[nH][nH]c2=O)c2c(C)[nH][nH]c2=O)c1	none
COc1ccc(OCc2nnc(SCC(=O)NC3CC3)n2C)cc1	Apaf-1 act -96.5 | Rh110 act interf inactive | Apaf-1 act conf inactive
Cn1c(=O)c2c(nc(CN3CCc4ccccc4C3)n2Cc2cccc(Cl)c2)n(C)c1=O	none
COCCN1C=C2C(=O)C(C)(OC(=O)CCC(=O)OC)C(=O)C(Br)=C2C=C1c1ccc(OC)cc1 (centres undefined)	none | Fluor interf act inactive
CC(=O)c1cc(O)c2ccccc2c1O	none
Cc1ccc(C)c(NC(=O)CN(C)C(=O)c2cccc(S(=O)(=O)N3CCN(Cc4ccccc4)CC3)c2)c1	none
NS(=O)(=O)c1ccc2c(c1)C1C=CCC1C(C1CC=CCC1)N2 (centres undefined)	none
CC(=O)C1=C(O)C(=O)N(CCc2c[nH]c3ccccc23)C1c1ccco1 (centres undefined)	none
CC12CCC(=O)N1C(C(=O)Nc1ccccc1N1CCCCC1)CS2 (centres undefined)	none
CCCCNc1cc(NC(C)=O)cc2cc(OC)c(OC)cc12	none

Screening data as filed in PubChem BioAssay.
